An excerpt weighted towards active compounds, which were near 4.6% of everything screened.
CHO parental Ca: ATP-evoked calcium signal inhibitors, parental CHO, primary screen, counter-screen for OX1R antagonist project, cell-based, fluorescence, Fluo-8 calcium dye; parental CHO-K1, ATP-induced calcium, Fluo-8 fluorescence; inhibition, % at 5.6 µM; actives 0.63% (n = 330,000); AID 463079, 2010;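 active = inhibition above that plate's mean sample inhibition plus 3 SD, cut at about 26% in these data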
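Material – parental CHO cells · Reagent – ATP stimulus · Compound – single nominal dose of 5.6 µM per compound · Detection – Fluo-8 fluorescence · Read-out basis – percent inhibition of calcium signal · Controls – ATP-challenged DMSO wells low, unchallenged DMSO wells high · Repeats – no replicates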
OX1R antag-1: OX1R (HCRTR1) antagonists, primary screen, fluorescence, CHO/OX1R cells, Fluo-8 calcium, orexin A. Orexin/Hypocretin receptor type 1 (Homo sapiens), O43613. Fluo-8 calcium fluorescence. inhibition, % at 5 µM. actives 0.43% (n = 330,000). AID 434989, 2010;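 active = inhibition above its plate's threshold, mean inhibition of all tested compounds on the plate plus 3 SD, cut at about 37% in these data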
TAAR1 ag: human TAAR1 agonists, primary screen, Fluo-8 calcium fluorescence, CHO RD-HGA16 cells; Trace amine-associated receptor 1 (Homo sapiens), Q96RJ0; vehicle wells 0%, saturating PEA agonist 100%; activation, % at 3 µM; actives 0.99% (n = 360,000); AID 624467, 2012;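 active = activation above the mean activation of all test compounds in the run plus 3 SD, cut at about 38% in these data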
Target sequence (Q96RJ0 whole entry, looked up): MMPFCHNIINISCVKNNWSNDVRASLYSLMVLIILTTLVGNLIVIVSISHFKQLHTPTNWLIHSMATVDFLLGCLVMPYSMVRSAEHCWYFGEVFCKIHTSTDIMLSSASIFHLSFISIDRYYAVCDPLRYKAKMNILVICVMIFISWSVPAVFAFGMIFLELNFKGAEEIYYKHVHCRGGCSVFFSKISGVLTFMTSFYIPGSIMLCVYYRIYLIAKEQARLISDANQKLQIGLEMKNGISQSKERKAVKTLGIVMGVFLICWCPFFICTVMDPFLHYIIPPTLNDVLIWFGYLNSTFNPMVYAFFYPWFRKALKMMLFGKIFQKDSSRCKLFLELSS
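Assay system – CHO-derived RD-HGA16 cells with stable Gα16 and human TAAR1 · Compound dosing – one-point dosing at 3 µM (nominal) · Incubation – 17-24 h seeding, 75 min 37 °C dye, 30 min RT · Measured by – kinetic Fluo-8 calcium fluorescence · Control set – DMSO vehicle as 0%, PEA at EC100 as 100% · Repeats – single well for each compound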
OX1R antag-2: antagonists of human orexin 1 receptor (OX1R); OX1R-expressing cells, FRET antagonist read-out; Orexin/Hypocretin receptor type 1 (Homo sapiens), O43613; AID 485270, 2010; inhibition, % at 6.6 µM; actives 1.8% (n = 330,000); in the data active = inhibition mostly above about 38%, no sharp cut-off; inactive = mostly below about 40%
GPR7 antagonist: GPR7 receptor antagonists, primary screen, cell-based, fluorescence, single concentration | AID 1861, 2009 | Neuropeptides B/W receptor type 1 (Homo sapiens), P48145 | actives 1.1% (n = 290,000) | GPR7-expressing cells, fluorescence antagonist assay | inhibition, % at 4.4 µM; in the data active = inhibition above about 16%, passing the limit was not always enough;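 note: cells stimulated with the agonist NPW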
TAAR1 antagonist: human TAAR1 antagonists, primary screen, Fluo-8 calcium fluorescence, CHO RD-HGA16 cells; Trace amine-associated receptor 1 (Homo sapiens), Q96RJ0; antagonist; inhibition, % at 3 µM; actives 1.5% (n = 360,000);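 active = inhibition above a per-plate cutoff, the mean inhibition of test compounds on that plate plus 3 SD, cut at about 49% in these data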
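System: RD-HGA16 CHO cells with stable hTAAR1 and Gα16 | Probe or stimulus: EC80 β-phenethylamine stimulus | Dosing: 3 µM, single point | Times: Dye loading 75 min at 37 °C, then 30 min room temperature | Measured by: Fluo-8 calcium-sensitive fluorescence | Read-out basis: % inhibition of agonist calcium response | Replicates: n of 1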
nonsel antag count: nonselective antagonists in TAAR1 counter-screen cells, counter-screen for hTAAR1 antagonist project, cell-based, fluorescence, calcium; actives 77% (n = 2,400); shares compounds with TAAR1 antagonist; counterscreen cell line, antagonist mode; inhibition, % at 3 µM; in the data active = inhibition above about 22%;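 note: CHO-Ga16 host cells stimulated with ATP at an EC80 level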
TAAR1 antag conf: human TAAR1 antagonists, retest of hits, confirmation, cell-based, fluorescence | shares compounds with TAAR1 antagonist | TAAR1-expressing cells, fluorescence antagonist read-out | inhibition, % at 3 µM | actives 40% (n = 2,400); in the data active = inhibition above about 49%;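 note: CHO-Ga16 host cells challenged with agonist PEA near its EC80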
Ga16 nonsel ag: calcium activation in Ga16-expressing cells, counter-screen for TAAR1 antagonist project, cell-based, fluorescence. AID 651953, 2012. agonist counterscreen. shares compounds with TAAR1 antagonist. activation, % at 3 µM. actives 18% (n = 2,400); in the data active = activation above about 12%
TAAR1 ag counter: TAAR1 activation by candidate antagonists – cell-based, fluorescence, counter-screen for TAAR1 antagonist project. shares compounds with TAAR1 antagonist. hTAAR1 cell line, agonist mode. activation, % at 3 µM. actives 2% (n = 2,400); in the data active = activation above about 37%;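 note: CHO cells stably expressing TAAR1 with calcium dye readout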
Large screens that a line does not name were inactive (follow-up assays come after a bar, where shown).

O=C(NCC1COc2ccccc2O1)C1CCCN(S(=O)(=O)c2cccc3nsnc23)C1 (centres undefined)	none
O=C(Nc1ccccc1)c1ccc(S(=O)(=O)N2CCCC2)cc1	none
Cc1ccccc1-c1cc(C(=O)NCc2ccc(OC(F)(F)F)cc2)n(CC2CC(c3cccnc3)=NO2)n1 (centres undefined)	TAAR1 antagonist 70 (no result: GPR7 antagonist) | nonsel antag count 36 | TAAR1 antag conf 53 | Ga16 nonsel ag inactive | TAAR1 ag counter inactive
Cc1cc(C(=O)OC(C)C(=O)Nc2nc(-c3ccccc3)cs2)c(C)o1 (centres undefined)	none
CCCCn1c(=O)n(CC(=O)NCc2ccc(C)cc2)c(=O)c2c1nc(CO)n2CCC	TAAR1 antagonist 50.3 | nonsel antag count 21.9 | TAAR1 antag conf inactive | Ga16 nonsel ag inactive | TAAR1 ag counter inactive
Cc1ccc(C)c(NC(=O)COc2cccc3c2CCN(Cc2ccccc2)C3=O)c1	TAAR1 antagonist 62.7 | nonsel antag count 27.3 | TAAR1 antag conf inactive | Ga16 nonsel ag inactive | TAAR1 ag counter inactive
Cc1ccc(NS(=O)(=O)c2cc(C(=O)NCCSc3ccc(C)cc3)ccc2C)cc1	none
Cc1sc2ncnc(N3CCC(C(=O)N(C)CC(=O)Nc4ccccc4Cl)CC3)c2c1C	TAAR1 antagonist 64 | nonsel antag count 25 | TAAR1 antag conf inactive | Ga16 nonsel ag inactive | TAAR1 ag counter inactive
CCc1ccccc1Nc1nc2ccccc2n1C(C)C	none
COc1ccc(C(CNC(=O)C(Cc2ccccc2)NC(N)=O)N(C)C)cc1 (centres undefined)	TAAR1 antagonist 103.2 | nonsel antag count inactive | TAAR1 antag conf inactive | Ga16 nonsel ag inactive | TAAR1 ag counter inactive
COc1cc(/C=C/C(=O)O)cc2c1OCCO2	none
Cc1cccc2cc(C(c3nnnn3CC3CCCO3)N3CCc4ccccc4C3)c(=O)[nH]c12 (centres undefined)	none (no result: TAAR1 ag, TAAR1 antagonist)
CCN(CC(=O)Nc1ccc(NC(C)=O)cc1)C(=O)c1ccc(N(C)S(=O)(=O)c2ccc(C)cc2)cc1	TAAR1 antagonist 101 (no result: CHO parental Ca, OX1R antag-1, OX1R antag-2, GPR7 antagonist) | nonsel antag count inactive | TAAR1 antag conf inactive | Ga16 nonsel ag inactive | TAAR1 ag counter inactive
COc1cccc(OC)c1C(=O)NC(=S)N1CCN(c2ccc(C(F)(F)F)cc2[N+](=O)[O-])CC1	TAAR1 antagonist 81 | nonsel antag count 31 | TAAR1 antag conf 51 | Ga16 nonsel ag inactive | TAAR1 ag counter inactive
O=C(COC(=O)/C=C/c1cn(-c2ccccc2)nc1-c1ccc2c(c1)OCCO2)NC1CCS(=O)(=O)C1 (centres undefined)	TAAR1 antagonist 86.6 | nonsel antag count 39.9 | TAAR1 antag conf 54.9 | Ga16 nonsel ag inactive | TAAR1 ag counter inactive
O=C(Nc1nc(-c2nc3ccccc3s2)cs1)C1COc2ccccc2O1 (centres undefined)	TAAR1 antagonist 60 | nonsel antag count 26 | TAAR1 antag conf inactive | Ga16 nonsel ag inactive | TAAR1 ag counter inactive
